According to ChEMBL document CHEMBL4387720, “Lead generation of 1,2-dithiolanes as exon 19 and exon 21 mutant EGFR tyrosine kinase inhibitors” (Bioorg Med Chem Lett, 2019):

Experiments:
[1] = biological target: Epidermal growth factor receptor (Homo sapiens, UniProt P00533, G719C); experiment: Binding affinity to human partial length EGFR G719C mutant (R669 to V1011 residues) expressed in bacterial expression system by KinomeScan assay
In short: (§1)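 Competition binding against an immobilized active-site-directed ligand. Bound kinase is quantified by qPCR of its DNA tag. Kd values come from duplicate 11-point dose-response curves.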

CCRF-CEM [2] = experiment: Cytotoxicity against human CCRF-CEM cells assessed as reduction in measured protein incubated for 48 hrs by SRB assay; assay type: functional; settings: read-out: LC50 (the source's name)
In short: (§2)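 Tested in the NCI-60 panel with a five-dose response curve, each value the mean of 2 experiments.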

[3] = biological target: Epidermal growth factor receptor (Homo sapiens, UniProt P00533, G719S); experiment: Binding affinity to human partial length EGFR G719S mutant (R669 to V1011 residues) expressed in bacterial expression system by KinomeScan assay; in short: as §1
[4] = biological target: Epidermal growth factor receptor (Homo sapiens, UniProt P00533, L858R)
NCI-H460 = experiment: Therapeutic index, ratio of LC50 for human NCI-H460 cells to GI50 for human NCI-H460 cells; assay type: functional
In short: (§3)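 NCI-60 panel cell growth assay. Five-point dose-response curves; each value is the average of 2 experiments. […] Therapeutic index is calculated as LC50/GI50.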

Homo sapiens = organism: Homo sapiens; experiment: Selectivity ratio, ratio of IC50 for probe binding to HER2 (unknown origin) to IC50 for probe binding to EGFR L858R mutant (unknown origin)
In short: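 Ratio of two IC50 values measured in the rabbit reticulocyte lysate competition binding assay: HER2 and EGFR L858R. Each IC50 comes from displacement of an active-site-dependent probe, read by luminescence, with a ten-point dose-response. Each IC50 is the average of triplicate experiments.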

A549 [5] = experiment: Therapeutic index, ratio of LC50 for human A549 cells to GI50 for human A549 cells; assay type: functional; in short: as §3
CCRF-CEM [6] = experiment: Therapeutic index, ratio of LC50 for human CCRF-CEM cells to GI50 for human CCRF-CEM cells; assay type: functional
In short: (§4)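 NCI-60 panel screen using five-dose response curves, each value an average of 2 experiments. […] The therapeutic index is calculated as LC50/GI50 for the same cell line.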

[7] = Half life in rat liver microsomes; assay type: ADME, Microsome
A549 [8] = experiment: Cytotoxicity against human A549 cells assessed as reduction in measured protein incubated for 48 hrs by SRB assay; assay type: functional; settings: A549, 48 h, read-out: LC50 (the source's name); in short: as §2
[9] = Half life in human S9 fraction; assay type: ADME, subcellular
[10] = biological target: Epidermal growth factor receptor (Homo sapiens, UniProt P00533); experiment: Binding affinity to human partial length wild type EGFR (R669 to V1011 residues) expressed in bacterial expression system by kinomescan assay; in short: as §1
NCI-H322M = experiment: cells; assay type: functional; settings: Homo sapiens, 48 h
MOLT-4 = experiment: Therapeutic index, ratio of LC50 for human MOLT4 cells to GI50 for human MOLT4 cells; assay type: functional; in short: as §4
[11] = Half life in rat S9 fraction; assay type: ADME, subcellular

Epidermal growth factor receptor (Homo sapiens, UniProt P00533, G719C), sequence (P00533 25-1210 G719C limits assumed): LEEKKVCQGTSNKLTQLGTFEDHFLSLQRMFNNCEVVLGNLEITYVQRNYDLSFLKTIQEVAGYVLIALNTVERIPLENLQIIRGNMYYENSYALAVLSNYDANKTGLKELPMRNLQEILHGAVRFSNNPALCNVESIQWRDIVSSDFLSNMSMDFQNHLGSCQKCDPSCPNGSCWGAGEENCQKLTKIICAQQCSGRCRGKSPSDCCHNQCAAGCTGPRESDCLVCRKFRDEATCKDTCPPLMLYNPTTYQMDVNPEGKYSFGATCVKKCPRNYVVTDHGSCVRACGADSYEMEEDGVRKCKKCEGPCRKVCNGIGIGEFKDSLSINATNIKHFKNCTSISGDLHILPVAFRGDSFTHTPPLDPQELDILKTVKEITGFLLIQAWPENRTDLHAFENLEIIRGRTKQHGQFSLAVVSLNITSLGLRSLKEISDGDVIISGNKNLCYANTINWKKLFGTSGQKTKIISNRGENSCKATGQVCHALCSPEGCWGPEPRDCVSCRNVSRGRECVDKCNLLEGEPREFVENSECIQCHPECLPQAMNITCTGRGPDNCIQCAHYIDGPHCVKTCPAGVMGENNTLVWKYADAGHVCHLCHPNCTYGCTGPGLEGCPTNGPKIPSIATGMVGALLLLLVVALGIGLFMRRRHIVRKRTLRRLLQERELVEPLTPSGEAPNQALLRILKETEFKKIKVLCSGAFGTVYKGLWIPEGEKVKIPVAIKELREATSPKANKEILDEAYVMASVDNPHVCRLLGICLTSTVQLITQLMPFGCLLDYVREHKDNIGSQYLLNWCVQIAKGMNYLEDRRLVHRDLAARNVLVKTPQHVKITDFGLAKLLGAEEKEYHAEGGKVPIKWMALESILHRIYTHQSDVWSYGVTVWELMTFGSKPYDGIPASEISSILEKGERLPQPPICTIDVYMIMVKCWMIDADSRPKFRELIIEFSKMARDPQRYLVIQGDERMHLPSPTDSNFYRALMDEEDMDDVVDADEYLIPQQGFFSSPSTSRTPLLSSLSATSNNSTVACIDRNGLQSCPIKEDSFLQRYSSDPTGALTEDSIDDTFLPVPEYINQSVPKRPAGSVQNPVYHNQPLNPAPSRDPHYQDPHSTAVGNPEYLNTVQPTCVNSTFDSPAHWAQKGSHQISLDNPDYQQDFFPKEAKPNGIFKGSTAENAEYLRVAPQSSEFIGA
Epidermal growth factor receptor (Homo sapiens, UniProt P00533, G719S), sequence (P00533 25-1210 G719S limits assumed): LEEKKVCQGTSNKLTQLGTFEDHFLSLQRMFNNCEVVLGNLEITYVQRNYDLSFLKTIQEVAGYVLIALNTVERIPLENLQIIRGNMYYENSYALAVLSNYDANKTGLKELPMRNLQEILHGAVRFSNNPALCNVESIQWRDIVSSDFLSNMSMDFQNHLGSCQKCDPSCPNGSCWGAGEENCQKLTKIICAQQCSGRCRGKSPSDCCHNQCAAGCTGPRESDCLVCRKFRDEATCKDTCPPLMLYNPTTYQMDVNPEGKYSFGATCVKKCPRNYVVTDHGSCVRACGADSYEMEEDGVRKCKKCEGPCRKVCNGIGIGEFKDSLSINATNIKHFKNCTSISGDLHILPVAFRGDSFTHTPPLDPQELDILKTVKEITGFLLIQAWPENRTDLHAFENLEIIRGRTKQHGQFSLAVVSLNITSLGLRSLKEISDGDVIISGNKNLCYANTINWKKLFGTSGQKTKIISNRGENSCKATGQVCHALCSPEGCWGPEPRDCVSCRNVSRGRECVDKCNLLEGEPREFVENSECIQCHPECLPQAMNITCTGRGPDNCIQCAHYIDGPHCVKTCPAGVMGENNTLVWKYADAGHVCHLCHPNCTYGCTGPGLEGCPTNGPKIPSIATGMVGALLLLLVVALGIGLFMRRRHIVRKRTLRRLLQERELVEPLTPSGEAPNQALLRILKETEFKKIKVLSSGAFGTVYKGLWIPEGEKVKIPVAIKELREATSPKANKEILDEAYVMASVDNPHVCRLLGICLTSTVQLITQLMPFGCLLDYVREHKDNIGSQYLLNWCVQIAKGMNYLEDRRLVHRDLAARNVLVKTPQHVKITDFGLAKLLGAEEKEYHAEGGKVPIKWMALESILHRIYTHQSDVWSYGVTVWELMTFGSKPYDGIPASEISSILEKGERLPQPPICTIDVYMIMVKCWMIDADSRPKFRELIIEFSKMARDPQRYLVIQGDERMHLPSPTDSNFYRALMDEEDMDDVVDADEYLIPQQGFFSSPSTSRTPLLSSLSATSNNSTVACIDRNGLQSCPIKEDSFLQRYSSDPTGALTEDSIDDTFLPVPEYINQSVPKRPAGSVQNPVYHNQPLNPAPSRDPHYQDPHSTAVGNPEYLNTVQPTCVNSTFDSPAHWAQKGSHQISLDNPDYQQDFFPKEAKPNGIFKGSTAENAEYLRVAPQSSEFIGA
Epidermal growth factor receptor (Homo sapiens, UniProt P00533), sequence (P00533 whole entry, the tested form may be a part): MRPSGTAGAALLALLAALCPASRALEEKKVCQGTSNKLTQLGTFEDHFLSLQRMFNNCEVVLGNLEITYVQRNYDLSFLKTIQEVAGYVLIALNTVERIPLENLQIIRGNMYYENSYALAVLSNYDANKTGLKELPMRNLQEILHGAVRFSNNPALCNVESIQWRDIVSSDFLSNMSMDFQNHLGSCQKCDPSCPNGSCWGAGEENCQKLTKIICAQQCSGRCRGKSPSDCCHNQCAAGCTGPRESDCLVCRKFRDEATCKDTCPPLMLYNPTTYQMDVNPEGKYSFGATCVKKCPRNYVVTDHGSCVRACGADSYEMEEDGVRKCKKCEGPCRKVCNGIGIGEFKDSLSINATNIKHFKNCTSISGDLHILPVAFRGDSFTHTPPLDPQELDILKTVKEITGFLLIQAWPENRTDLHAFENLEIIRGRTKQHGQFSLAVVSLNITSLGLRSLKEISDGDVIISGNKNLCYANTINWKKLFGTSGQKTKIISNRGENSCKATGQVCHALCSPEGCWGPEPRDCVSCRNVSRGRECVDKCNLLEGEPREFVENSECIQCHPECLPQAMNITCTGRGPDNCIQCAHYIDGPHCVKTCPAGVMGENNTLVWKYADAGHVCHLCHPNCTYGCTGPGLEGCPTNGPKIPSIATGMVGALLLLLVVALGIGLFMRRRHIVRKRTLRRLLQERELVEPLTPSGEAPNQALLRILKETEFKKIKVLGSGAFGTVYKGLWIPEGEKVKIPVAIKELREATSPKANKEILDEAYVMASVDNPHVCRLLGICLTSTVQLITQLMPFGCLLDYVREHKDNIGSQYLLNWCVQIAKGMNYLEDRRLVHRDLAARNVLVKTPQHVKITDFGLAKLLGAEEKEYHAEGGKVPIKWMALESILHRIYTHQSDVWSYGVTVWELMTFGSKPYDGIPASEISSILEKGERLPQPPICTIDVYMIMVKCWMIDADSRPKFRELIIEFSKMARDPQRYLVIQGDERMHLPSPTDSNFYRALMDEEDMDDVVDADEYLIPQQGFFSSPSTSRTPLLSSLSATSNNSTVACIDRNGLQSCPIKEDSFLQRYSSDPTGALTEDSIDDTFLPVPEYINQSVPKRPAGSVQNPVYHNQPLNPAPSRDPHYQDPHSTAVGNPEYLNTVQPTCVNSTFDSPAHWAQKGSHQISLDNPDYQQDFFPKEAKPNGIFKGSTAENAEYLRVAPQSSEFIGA
Epidermal growth factor receptor (Homo sapiens, UniProt P00533, L858R), sequence (P00533 25-1210 L858R limits assumed): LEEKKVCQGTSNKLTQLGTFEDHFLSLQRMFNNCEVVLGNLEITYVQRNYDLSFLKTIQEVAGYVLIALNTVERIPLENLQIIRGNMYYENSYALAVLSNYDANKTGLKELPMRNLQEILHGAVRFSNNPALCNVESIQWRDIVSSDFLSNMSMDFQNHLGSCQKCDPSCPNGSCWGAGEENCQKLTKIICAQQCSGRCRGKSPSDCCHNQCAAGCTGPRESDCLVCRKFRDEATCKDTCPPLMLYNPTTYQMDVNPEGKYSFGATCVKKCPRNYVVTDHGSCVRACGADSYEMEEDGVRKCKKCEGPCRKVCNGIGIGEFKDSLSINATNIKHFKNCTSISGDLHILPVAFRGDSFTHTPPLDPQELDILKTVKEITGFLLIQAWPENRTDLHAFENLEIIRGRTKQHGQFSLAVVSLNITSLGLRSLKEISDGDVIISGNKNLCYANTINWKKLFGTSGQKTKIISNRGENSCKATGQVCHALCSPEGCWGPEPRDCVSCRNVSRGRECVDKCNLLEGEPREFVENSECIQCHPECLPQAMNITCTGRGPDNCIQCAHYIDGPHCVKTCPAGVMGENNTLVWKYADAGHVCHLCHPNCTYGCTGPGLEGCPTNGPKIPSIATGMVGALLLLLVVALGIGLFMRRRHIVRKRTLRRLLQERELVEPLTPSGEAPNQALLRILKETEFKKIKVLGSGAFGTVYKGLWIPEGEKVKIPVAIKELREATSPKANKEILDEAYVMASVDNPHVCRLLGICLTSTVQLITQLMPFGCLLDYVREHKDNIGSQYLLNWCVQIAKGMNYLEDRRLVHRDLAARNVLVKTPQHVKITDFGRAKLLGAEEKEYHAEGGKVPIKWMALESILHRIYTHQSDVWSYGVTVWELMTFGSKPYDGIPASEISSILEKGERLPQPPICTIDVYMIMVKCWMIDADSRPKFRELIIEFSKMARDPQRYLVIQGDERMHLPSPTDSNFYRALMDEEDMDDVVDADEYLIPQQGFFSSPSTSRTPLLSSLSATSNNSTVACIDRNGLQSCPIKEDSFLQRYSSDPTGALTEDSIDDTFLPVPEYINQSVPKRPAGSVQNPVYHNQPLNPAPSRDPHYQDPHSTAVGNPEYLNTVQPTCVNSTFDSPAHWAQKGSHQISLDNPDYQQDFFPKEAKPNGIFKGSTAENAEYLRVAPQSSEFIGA

For CCOc1cc2ncc(C#N)c(Nc3ccc(OCc4cccc(F)c4)c(Cl)c3)c2cc1NC(=O)CC1CCSS1 (stereo not given), the Kd [1] was 5.7 nM, the CC50 (CCRF-CEM [2]) was over 25000 nM and the Kd [3] was 14 nM. The IC50 [4] was 10.9 to 11 nM, the TI (NCI-H460) was 4.1 and the Ratio IC50 (Homo sapiens) was 14.7. The TI (A549 [5]) was 6.2, the TI (CCRF-CEM [6]) was over 166 and the half-life [7] was 0.955 h. For the same compound, the CC50 (A549 [8]) was 3400 nM, the half-life [9] was 1 h and the Kd [10] was 120 nM. It also gave a GI50 (NCI-H322M) of 600 nM, a TI (MOLT-4) of over 156 and a half-life [11] of over 1 h.
